In PubChem BioAssay AID463191 (Sanford-Burnham Center for Chemical Genomics, 2010):
Activity calls are given as the source filed them.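 The calls were made as follows: active = compounds whose mean IC50 across repeat dose response tests falls below a set limit; inactive = the rest.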

The compounds below were run on AML12 mouse hepatocytes, BODIPY lipid droplet imaging (assay: potency against lipid droplet buildup in liver cells – imaging, AML12 mouse hepatocytes, high-content, dose response (AID 463191)). Details: cells loaded with 100 µM oleic acid.
Procedure, shortened: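 System – AML12 mouse hepatocyte cell line, lipid droplet imaging · Reagent – oleic acid at 100 µM final for lipid loading · Compound dosing – 7 doses, 0.5–32 µM, 0.32% DMSO · Schedule – cells grown about 20 h at 37 °C, then overnight compound exposure · Read-out – IC50 from per-cell lipid droplet intensity · Replication – duplicate points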

Row | Compound | IC50
1 | CCCOc1ccc(/C=N/Nc2ccccc2[N+](=O)[O-])c(OCCC)c1 | < 0.5 µM
2 | Nc1nc(-c2ccccc2)c(N=Nc2cccc3ccccc23)s1 | 0.525 µM
3 | CCOC(=O)c1cc(CC)sc1NC(=O)C1CC(=O)NN1Cc1ccccc1 (configuration not stated) | 0.573 µM
4 | COc1ccc(Cl)cc1NC(=O)CN1C(=O)NC2(CCCC2)C1=O | 4.27 µM
5 | CCOc1ccc(CCNC(=O)CCOc2cc(C)ccc2C)cc1OCC | < 0.5 µM
6 | CCOc1ccc2nc(NC(=O)CSc3nc4ccccc4c(=O)n3Cc3ccco3)sc2c1 | 0.62 µM
7 | COc1ccc(C(=O)OC(C)C(=O)NC(C)CCc2ccccc2)cc1[N+](=O)[O-] (configuration not stated) | 0.549 µM
8 | CCOc1ccc(CCNC(=O)CCS(=O)(=O)c2ccc(OC)cc2)cc1OCC | 2.72 µM
9 | CCCOc1ccc(C(=O)OCC(=O)NCCc2ccc(OCC)c(OCC)c2)cc1OC | 0.593 µM
10 | CCC(C)(C)NC(=O)C(c1sccc1C)N(Cc1ccco1)C(=O)c1csnn1 (configuration not stated) | 11.9 µM (inactive)
11 | COc1ccc(Cl)cc1NC(=O)CN(C)C(=O)CCCc1c[nH]c2ccccc12 | 2.3 µM
12 | Cc1ccc(CNC(=O)c2ccc(N3CCC4(CC3)CC(c3ccccc3)=NO4)c(NC(=O)c3ccc(Br)cc3)c2)cc1 | < 0.5 µM
13 | CCOc1cc2c(cc1OCC)C(c1ccc(OC)cc1)N(c1ccccc1)C(=O)C2 (configuration not stated) | > 32 µM (inactive)
14 | CC(Sc1nnc(Nc2ccccc2)s1)C(=O)Nc1nc(-c2ccccc2)cs1 (configuration not stated) | 5.77 µM (inactive)
15 | COc1ccc(C(=O)NC2CCCc3c2cnn3-c2cccc(C)c2C)o1 (configuration not stated) | 2.56 µM
16 | COc1cc(NC(=O)c2cccs2)c(OC)cc1NC(=O)CCC(=O)Nc1ccc2ncccc2c1 | 2.23 µM
17 | COc1ccc(C(C(=O)NC(C)(C)C)N(CCC(C)C)C(=O)CCC(=O)Nc2cc(C)on2)cc1 (configuration not stated) | 1.2 µM
18 | CCOc1ccc(CCNC(=O)Nc2ccccc2C)cc1OCC | 2.03 µM
19 | COc1ccc(CN(C)C(=O)CNC(=O)Cc2cccc3ccccc23)c(OC)c1OC | 4.55 µM
20 | CC(=O)Nc1ccc(-c2csc(NC(=O)Cc3cccc(F)c3)n2)cc1 | 1.8 µM
21 | COc1ccc(C(C(=O)NC(C)(C)C)N(CC2CCCO2)C(=O)CCC(=O)Nc2cc(C)on2)cc1 (configuration not stated) | 4.95 µM
22 | CCOc1ccc(CCNC(=O)Cn2c(-c3nonc3N)nc3ccccc32)cc1OCC | 0.58 µM
23 | CCOC(=O)c1ccc(S(=O)(=O)NCC(c2ccc(N(C)C)cc2)c2c[nH]c3ccccc23)cc1 (configuration not stated) | 0.927 µM
24 | CCOc1ccc(CCNC(=O)c2nnc(Cc3ccc(F)cc3)o2)cc1OCC | 1.57 µM
25 | CCOc1ccc(CCNC(=O)c2c(C)nn(-c3ccccc3)c2Cl)cc1OCC | 7.56 µM (inactive)

Row | Compound | IC50
26 | CCOc1ccc(CCNC(=O)CS(=O)Cc2nc(-c3ccccc3C)oc2C)cc1OCC (configuration not stated) | 5.36 µM (inactive)
27 | COc1cccc(NC(=O)CCC(=O)Nc2cc(OC)c(NC(=O)c3cccs3)cc2OC)c1 | 0.754 µM
28 | COc1ccc(CNC(=O)CN2C(=O)NC(C)(c3cccc4ccccc34)C2=O)cc1OC (configuration not stated) | 2.32 µM
29 | COc1ccc(C(C(=O)NC(C)(C)C)N(Cc2ccc(C)cc2)C(=O)CCC(=O)Nc2cc(C)on2)cc1 (configuration not stated) | 2.3 µM
30 | COc1ccc(NC(=O)[C@H](C)NC(=O)[C@@H]2Cc3ccccc3CN2C(=O)OC(C)(C)C)cc1 | 7.12 µM (inactive)
31 | CC(C)COc1cccc(-c2cc(C(=O)Nc3ccon3)c3ccccc3n2)c1 | 3.83 µM
32 | CCOc1ccc(CCNC(=O)COC(=O)c2c(C)nn(-c3ccccc3)c2C)cc1OCC | < 0.5 µM
33 | CCOc1ccc(CCNC(=O)CCC(=O)N2CCOc3ccccc32)cc1OCC | 0.83 µM
34 | CCNC(=S)N1CCc2cc(OC)c(OC)cc2C1COc1ccccc1OC (configuration not stated) | 3.77 µM
35 | COc1ccc(C(C(=O)NC(C)(C)C)N(Cc2ccco2)C(=O)CCC(=O)Nc2cc(C)on2)cc1 (configuration not stated) | 4.84 µM
36 | CC1CCCN(C2=C(NS(=O)(=O)c3ccc(Br)cc3)C(=O)c3ccccc3C2=O)C1 (configuration not stated) | 0.927 µM
37 | CCOc1ccc(CCNC(=O)c2cc(C)nc3ccccc23)cc1OCC | 6.4 µM (inactive)
38 | CCOc1ccc(CCNC(=O)CCNS(=O)(=O)c2ccc(Br)cc2)cc1OCC | 3.65 µM
39 | COc1ccc(CCNC(=O)Cc2cccc(C(F)(F)F)c2)cc1OC | 9.06 µM (inactive)
40 | C=CCOc1ccc(-c2nc3c(c(=O)[nH]c(=O)n3Cc3ccccc3)n2CCCOC)cc1 | 2.98 µM
41 | CCOc1ccc(CCNC(=O)COC(=O)c2ccc(OC)c(OC)c2OC)cc1OCC | < 0.5 µM
42 | COCCNC(=S)N1CCc2cc(OC)c(OC)cc2C1COc1cc(C)cc(C)c1 (configuration not stated) | 4.08 µM
43 | CCCc1cc(N2CCOCC2)n2nc(C)c(-c3ccccc3)c2n1 | < 0.5 µM
44 | COC(=O)/C(=C\c1ccc2c(c1)c1ccccc1n2C)NC(=O)c1ccccc1 | 3.3 µM
45 | COc1ccc2c(c1)c(CC(=O)Nc1ccc(C)cc1)c(C)n2C(=O)c1ccc(Cl)cc1 | < 0.5 µM
46 | COc1ccc(CCNC(=O)[C@H](C)N2C(=O)N3CCc4c([nH]c5ccccc45)[C@@]3(C)C2=O)cc1OC | 1.78 µM
47 | COc1ccc(CCNC(=O)CN2C(=O)c3cccc4cccc(c34)C2=O)cc1OC | 5.77 µM (inactive)
48 | Cc1cccc(NC(=O)CSc2nc3ccccc3nc2N2CCCC2)c1 | 5.07 µM (inactive)
49 | CCOc1ccc(CN(C)C(=O)CNC(=O)Cc2cccc3ccccc23)cc1 | 0.566 µM
50 | CCc1ccc(NC(=O)CSc2nc3ccccc3nc2N2CCCC2)cc1 | 1.94 µM

Row | Compound | IC50
51 | CCOc1ccc(CCNC(=O)COC(=O)/C=C/c2ccc(OC)c(OC)c2)cc1OCC | 1.5 µM
52 | CCOc1ncccc1C(=O)OC(C)C(=O)Nc1ccc(CC)cc1 (configuration not stated) | 2.64 µM
53 | CCOc1ccc(C(C)NC(=O)Cc2ccccc2)cc1OCC (configuration not stated) | > 32 µM (inactive)
54 | COc1ccc(C)cc1NC(=O)C/C(C)=N/NC(=O)Cc1cccc2ccccc12 | 13.8 µM (inactive)
55 | CCOc1ccc(CCNC(=O)C2CC(=O)N(Cc3ccc(OC)cc3)C2)cc1OCC (configuration not stated) | 3.81 µM
56 | COC(=O)/C(=C/c1ccc2c(c1)c1ccccc1n2C)NC(=O)c1ccccc1 | 4.24 µM
57 | CC(C)c1ccc(NC(=O)CSc2nc3ccccc3nc2N2CCCC2)cc1 | 2.08 µM
58 | COc1ccc(CCNC(=O)CCOc2cc(C)ccc2C)cc1OC | 4.55 µM
59 | Cc1cc(C(=O)OC(C)C(=O)Nc2nc(-c3ccccc3)cs2)c(C)o1 (configuration not stated) | 0.758 µM
60 | CCc1c(C#N)c(SCCC(=O)Nc2cccc(OC)c2)nc2c1C(=O)CC(C)(C)C2 | 1.41 µM
61 | COc1ccc(OC)c(CCNC(=O)C(C)n2nc(C)c3c(C)n(-c4ccc(C)cc4)nc3c2=O)c1 (configuration not stated) | 1.59 µM
62 | Cc1ccc(CNC(=O)CCCc2c[nH]c3ccccc23)cc1 | 11.2 µM (inactive)
63 | CCOc1ccccc1NC(=O)C1CCN(C(=O)NCc2ccccc2)CC1 | < 0.5 µM
64 | CCOc1ccc(CCNC(=O)C(C)n2nc(C)n3c(cc4occc43)c2=O)cc1OCC (configuration not stated) | 3.61 µM
65 | CCOc1ccc(CN(C)C(=O)CNC(=O)c2ccc3ccccc3c2)cc1OC | 0.809 µM
66 | COc1ccc(C(C(=O)NC(C)(C)C)N(Cc2cccs2)C(=O)CCC(=O)Nc2cc(C)on2)cc1 (configuration not stated) | 4.16 µM
67 | CCOc1ccc(CC(=O)Nc2ccc(NC(=O)c3ccco3)cc2)cc1OCC | 2.35 µM
68 | CCCCN(C(=O)CCC(=O)Nc1cc(C)on1)C(C(=O)NC1CCCC1)c1ccc(OCC)cc1 (configuration not stated) | 4.07 µM
69 | CCOc1ccccc1Nc1nnc(SC(C)C(=O)Nc2nc(-c3ccccc3)cs2)s1 (configuration not stated) | 1.25 µM
70 | COc1ccccc1CNS(=O)(=O)c1ccc2c(c1)CC(C)N2C(=O)C1CCC1 (configuration not stated) | 0.68 µM
71 | O=C(Cc1coc2ccc3ccccc3c12)NC1CCCc2ccccc21 (configuration not stated) | 4.39 µM
72 | CC(C)OC(=O)/C(=C/c1ccc2c(c1)c1ccccc1n2C)NC(=O)c1ccccc1 | 1.8 µM
73 | Cc1cc(C(=O)NC2CCCc3c2cnn3-c2cccc(C)c2C)c(C)o1 (configuration not stated) | 2.23 µM
74 | CCOc1ccc(CCNC(=O)CS(=O)Cc2nc(-c3ccc(OC)c(OC)c3)oc2C)cc1OCC (configuration not stated) | 7.64 µM (inactive)
75 | CCOc1ccc(CCNC(=O)COC(=O)/C=C/c2ccc(OCC#N)c(OC)c2)cc1OCC | 21 µM (inactive)

Row | Compound | IC50
76 | COc1ccc(C(C(=O)NC(C)(C)C)N(Cc2ccccc2)C(=O)CCC(=O)Nc2cc(C)on2)cc1 (configuration not stated) | 8.98 µM (inactive)
77 | CCOc1ccc(CCNC(=O)Nc2ccccc2)cc1OCC | 0.583 µM
78 | CCOc1ccc(-c2csc(NNC3=NCCCCC3)n2)cc1 | 1.22 µM
79 | Cc1sc(NC(=O)Cc2ccc3c(c2)OCO3)nc1-c1ccc2c(c1)CCN2C(=O)c1ccccc1F | 1.79 µM
80 | O=C(Cc1cccc2ccccc12)Nc1nc(-c2cccc([N+](=O)[O-])c2)cs1 | 4.3 µM
81 | COc1cccc(CNC(=O)CCCc2c[nH]c3ccccc23)c1 | 6.6 µM (inactive)
82 | CCOc1ccccc1NC(=O)CCCNC(=O)c1ccc(Cl)cc1 | 10.7 µM (inactive)
83 | O=C(NC1CCCc2c1cnn2-c1ccccc1F)c1ccccn1 (configuration not stated) | > 32 µM (inactive)
84 | CCOc1ccc(CCNC(=O)COC(=O)c2cccnc2OCC)cc1OCC | 2.29 µM
85 | CCCCCn1c(N)c(-c2nc3ccccc3s2)c2c([N+](=O)[O-])nn(CC)c(=O)c21 | 7.46 µM (inactive)
86 | Cc1cc(C(=O)NC2CCCc3c2cnn3-c2ccc(C)c(C)c2)nc(C)n1 (configuration not stated) | 2.81 µM
87 | CCOc1ccc(CCNC(=O)CN2C(=O)c3cccnc3Oc3ccc(C)cc32)cc1OCC | < 0.5 µM
88 | O=C(NCc1ccccc1)C(c1ccccc1F)N(C(=O)c1csnn1)C1CCCC1 (configuration not stated) | 3.49 µM
89 | CCOc1ccc(CCNC(=O)COC(=O)c2cc([N+](=O)[O-])ccc2N2CCOCC2)cc1OCC | 3 µM
90 | CCOc1ccc(CCNC(=O)CS(=O)Cc2nc(-c3ccc(OC)cc3)oc2C)cc1OCC (configuration not stated) | 2.11 µM
91 | CCc1ccc(NC(=O)CNC(=O)[C@@H]2Cc3ccccc3CN2C(=O)OC(C)(C)C)cc1 | 5.02 µM (inactive)
92 | CC(=O)c1cccc(N=Nc2c(-c3ccccc3)[nH]n(-c3ccccc3)c2=O)c1 | 0.633 µM
93 | COc1ccc2c(c1)c(CC(=O)Nc1ccc(C(C)=O)cc1)c(C)n2C(=O)c1ccc(Cl)cc1 | 2.88 µM
94 | COc1ccc(NC(=O)CSc2nc3ccccc3nc2N2CCCC2)cc1Cl | 2.85 µM
95 | COc1ccc(/C=C(\NC(=O)c2ccc(OCC(C)C)cc2)C(=O)OCc2ccco2)cc1 | 2.71 µM
96 | COc1ccc(NC(=O)CN2C(=O)NC(c3ccccc3)(c3ccccc3)C2=O)cc1OC | 1.6 µM
97 | COc1ncccc1C(=O)NC1CCCc2c1cnn2-c1ccc(C)c(C)c1 (configuration not stated) | 3.44 µM
